Results from ChEMBL document CHEMBL1154441, “Chemotherapy of leishmaniasis part-VIII: synthesis and bioevaluation of novel chalcones” (2008).
Activity calls are given as the source filed them. The rule behind the calls is not given here.

What was measured:
Type in all cases: functional
Leishmania donovani [1] = assay: Antileishmanial activity against Leishmania donovani MHOM/IN/Dd8 amastigotes infected in mouse J774A.1 cells assessed as inhibition of parasitic growth at 5 ug/ml after 24 hrs by luciferase activity-based luminescence assay; settings: for Percent inhibition of intracellular amastigote growth at 5 µg/mL: J774.A1, 24 h, read-out: INH
Procedure, shortened: (§1)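 Macrophages seeded 5 × 10⁴ per well in RPMI-1640 + 10% FCS, 37 °C, CO₂; after 24 h infected with stationary-phase luciferase-expressing promastigotes (2.5 × 10⁵ per well) that transform to amastigotes. Medium replaced with compound in complete medium, incubated 37 °C for 24 h or more; then PBS added, mixed 1:1 with Steady-Glo, shaken 1–2 min, luminescence read to give growth inhibition.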

Leishmania donovani [2] = assay: Antileishmanial activity against Leishmania donovani MHOM/IN/Dd8 amastigotes infected in mouse J774A.1 cells assessed as inhibition of parasitic growth at 2 ug/ml after 24 hrs by luciferase activity-based luminescence assay; settings: for percent inhibition of intracellular amastigote growth at 2 µg/mL: J774.A1, 24 h, read-out: INH; procedure, shortened: as §1
Leishmania donovani [3] = assay: Antileishmanial activity against Leishmania donovani MHOM/IN/Dd8 promastigotes assessed as inhibition of parasitic growth at 2 ug/ml after 72 hrs by luciferase activity-based luminescence assay
Procedure, shortened: (§2)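 Late-log luciferase-transfected L. donovani promastigotes (kept at 25 ± 1 °C in medium 199 + 10% FCS under G418) seeded at 5 × 10⁵ per well in medium 199; exposed 72 h to serial dilutions of compound in DMSO, with parallel DMSO dilutions as controls. Aliquot mixed 1:1 with Steady-Glo reagent; luminescence read as RLU and growth inhibition derived from luciferase signal.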

Leishmania donovani [4] = assay: Antileishmanial activity against Leishmania donovani MHOM/IN/Dd8 promastigotes assessed as inhibition of parasitic growth at 5 ug/ml after 72 hrs by luciferase activity-based luminescence assay; procedure, shortened: as §2

Structure (SMILES) | Percent inhibition of intracellular amastigote growth at 5 µg/mL (Leishmania donovani [1]) [%] | percent inhibition of intracellular amastigote growth at 2 µg/mL (Leishmania donovani [2]) [%] | inhibition at 2 µg/mL (Leishmania donovani [3]) [%] | inhibition at 5 µg/mL (Leishmania donovani [4]) [%] | Activity (Leishmania donovani [1]) | Activity (Leishmania donovani [2])
CC1=CCCC(C)(C)C1CCC(=O)/C=C/c1cccnc1 (configuration not stated) | 92 | 33 | 100 | 100 | – | –
COc1cc(/C=C/C(=O)CCC2C(C)=CCCC2(C)C)cc(OC)c1OC (configuration not stated) | – | – | 50 | 90 | inactive | inactive
CC1=CCCC(C)(C)C1CCC(=O)/C=C/c1cccc([N+](=O)[O-])c1 (configuration not stated) | 65 | – | 98 | 99 | – | –
CC1=CCCC(C)(C)C1CCC(=O)/C=C/c1ccc([N+](=O)[O-])cc1 (configuration not stated) | 80 | 74 | 95 | 99 | – | –
COc1ccc(/C=C/C(=O)CCC2C(C)=CCCC2(C)C)cc1OC (configuration not stated) | 95 | 79 | 100 | 100 | – | –
CC1=CCCC(C)(C)C1CCC(=O)/C=C/c1ccc(CO)o1 (configuration not stated) | – | – | 65 | 93 | inactive | inactive
CC1=CCCC(C)(C)C1CCC(=O)/C=C/c1ccc(Cl)cc1 (configuration not stated) | 93 | 88 | 100 | 100 | – | –
CC1=CCCC(C)(C)C1CCC(=O)/C=C/c1ccc(OCc2ccccc2)cc1 (configuration not stated) | – | – | 61 | 100 | inactive | –
COc1ccc(/C=C/C(=O)CCC2C(C)=CCCC2(C)C)cc1 (configuration not stated) | 81 | 40 | 98 | 98 | – | –
CC1=CCCC(C)(C)C1CCC(=O)/C=C/c1ccc(O)cc1 (configuration not stated) | – | – | 76 | 100 | inactive | inactive
CC1=CCCC(C)(C)C1CCC(=O)/C=C/c1ccccc1[N+](=O)[O-] (configuration not stated) | – | – | 34 | 53 | inactive | inactive
